# NPY1 pot ag – potentiators or agonists of human neuropeptide Y receptor Y1; P25929; NPY-Y1 expressing cells, potentiator/agonist activation; activation, % at 3.6 µM; actives 0.37% (n = 220,000); AID 1304; in the data active = activation above about 33%, passing the limit was not always enough;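 note: cells stimulated with NPY at EC10 then isoproterenol at EC100; 0% = low agonist plus stimulus and 100% = saturating agonist plus stimulus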
# Target sequence (P25929 whole entry, looked up): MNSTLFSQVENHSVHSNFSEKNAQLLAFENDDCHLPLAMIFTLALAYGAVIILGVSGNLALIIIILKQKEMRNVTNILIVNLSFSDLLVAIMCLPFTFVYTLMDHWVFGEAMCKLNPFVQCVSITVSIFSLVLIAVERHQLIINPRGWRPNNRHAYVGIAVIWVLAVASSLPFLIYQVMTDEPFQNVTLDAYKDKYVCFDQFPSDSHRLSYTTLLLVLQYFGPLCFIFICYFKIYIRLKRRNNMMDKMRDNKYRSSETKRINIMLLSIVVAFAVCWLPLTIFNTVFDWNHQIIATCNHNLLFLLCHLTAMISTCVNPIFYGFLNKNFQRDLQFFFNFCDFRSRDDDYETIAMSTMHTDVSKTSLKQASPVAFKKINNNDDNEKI
# NPY Y1 blocker – blocks the human neuropeptide Y Y1 receptor; P25929; actives 1% (n = 200,000); inhibition, % at 3.6 µM; HEK293-CNG Y1 cells, membrane potential fluorescence; NPY at EC95, then isoproterenol;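 active = inhibition above the campaign mean inhibition of all tested compounds plus 3 SD, cut at about 20% in these data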;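 note: 0% = DMSO wells given NPY plus isoproterenol and 100% = isoproterenol alone without NPY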
#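 Test system: HEK293 cells co-expressing NPY Y1 receptor and cyclic-nucleotide gated channel; Also added: NPY (25 nM), isoproterenol (1 µM), Ro 20-1724 (25 µM); Compound dosing: one concentration, 3.6 µM, in 0.4% DMSO; Timing: dye 3 h, compound 60 min room temperature, stimulation 45 min; Technique: Membrane-potential fluorescent dye readout.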
# NPY2 pot ag – human NPY-Y2 potentiation or agonism, primary screen; actives 0.45% (n = 220,000); cells expressing NPY-Y2, potentiator/agonist read-out; P49146; activation, % at 3.6 µM; in the data active = activation above about 27%;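 note: cells stimulated with NPY near EC25 plus isoproterenol at EC100; 0% = vehicle plus submaximal agonist and 100% = vehicle plus saturating agonist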
# NPY-Y2 antag – NPY-Y2 (human) receptor antagonism. P49146. NPY-Y2 expressing cells, antagonist mode. inhibition, % at 2.7 µM. actives 0.99% (n = 140,000); in the data active = inhibition above about 17%;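 note: 0% = vehicle with agonist challenge and 100% = reference antagonist with challenge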
# NPY1 antag ctr – antagonizes human NPY-Y1, counter-screen to NPY-Y2 antagonists; actives 19% (n = 710); cell-based NPY-Y1 antagonism counterscreen; inhibition, % at 3.6 µM; shares compounds with NPY-Y2 antag; AID 1256; in the data active = inhibition above about 20%;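 note: cells challenged with NPY then isoproterenol with cAMP sensed through a CNG channel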
# NPY-Y2 ant conf – human NPY-Y2 antagonism, confirmation | HEK293 NPY-Y2 CNG channel, membrane potential fluorescence | actives 32% (n = 710) | shares compounds with NPY-Y2 antag | inhibition, % at 2.8 µM;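 active = mean inhibition of triplicate wells above the hit cutoff set in the primary screen, cut at about 17% in these data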;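 note: 0% = DMSO with NPY challenge and 100% = BIIE0246 high control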
# * marks the source's active call; other numbers are inactive results; x = not tested or not shown. This is a sample that favours compounds with a hit; in the whole collection about 1.8% have one here.
SMILES,NPY1 pot ag,NPY Y1 blocker,NPY2 pot ag,NPY-Y2 antag,NPY1 antag ctr,NPY-Y2 ant conf
CC(C)CCN1CCN(Cc2cnc(N3CCCC3)s2)CC1CCO (centres undefined),9.3,-4.2,-3.1,x,x,x
COc1ccc(-c2ccnc(SCC(=O)c3ccc(Br)cc3)n2)cc1,6.0,5.2,-0.2,20.6*,42.3*,42.3*
N#Cc1nc(COc2ccc(Cl)cc2Cl)oc1N1CCN(c2ccccc2)CC1,-14.0,12.8,-16.2,17.2*,28.6*,20.7*
O=C(Nc1cccn(Cc2c(Cl)cccc2Cl)c1=O)c1c(Cl)cccc1Cl,4.0,9.1,10.9,20.2*,12.2,8.8
N#Cc1c(NC(=O)CCn2cnc3ccccc3c2=O)oc(-c2ccccc2)c1-c1ccccc1,-17.0,19.8,5.8,20.1*,23.2*,10.9
Cc1cc(C(F)(F)F)nc(SCC(=O)c2cccc([N+](=O)[O-])c2)n1,-4.8,0.3,4.6,18.6*,2.8,5.2
CCOC(=O)C1CCCN(c2nc(C)nc3c2oc2ccccc23)C1 (centres undefined),-10.3,6.6,-22.0,18.1*,14.5,14.3
CNC(=S)N1CCN(c2ccc(Cl)c(Cl)c2)CC1,-2.5,-2.7,6.8,x,x,x
CCCCCC(=O)NC(=S)Nc1ccc(Br)cc1C,12.7,1.4,-0.9,20.2*,10.3,19.2*
CCN1/C(=C2\OC(=S)N(C)C2=O)Sc2ccccc21,11.2,-0.8,5.2,19.5*,-1.0,11.7
CCOC(=O)C(=O)N1CCN(c2cc3c(cc2[N+](=O)[O-])n(C)c(=O)n3C)CC1,1.6,0.6,-6.2,x,x,x
CCNC(=S)N/N=C/c1sccc1C,11.3,-6.2,9.8,x,x,x
CC(Sc1ccc(Cl)cc1)C(=O)Nc1ccccc1-c1ccccc1 (centres undefined),-37.2,18.2,-24.8,20.4*,14.6,24.8*
CC(C)c1ccc(C2CC(=O)c3cnc(N4CCc5ccccc5C4)nc3C2)cc1 (centres undefined),11.1,-2.9,6.8,2.2,x,x
COc1ccccc1C(c1nnnn1CCc1ccccc1)N1CCCCCC1 (centres undefined),6.8,14.6,1.4,26.4*,6.0,4.0
Cc1cnc(NC(=O)CCNC(=O)c2ccc([N+](=O)[O-])cc2)s1,1.0,4.1,-4.6,x,x,x
N#Cc1ccc(OCc2noc(-c3ccsc3)n2)cc1,-0.3,x,-1.2,x,x,x
CCOc1ccc(-n2cc(C(=O)Nc3cccc(Cl)c3)c3cc(OC)c(OC)cc3c2=O)cc1,-61.8,12.9,-30.2,17.7*,11.7,20.3*
COc1ccc(CC2(C)OC(c3ccc([N+](=O)[O-])cc3)=NN2C(C)=O)cc1 (centres undefined),-2.3,x,-0.6,x,x,x
COC(=O)Cc1c[nH]c2ccc(OCC(O)CNC(C)C)cc12 (centres undefined),101.3*,-14.2,88.1*,0.0,x,x
CC(=O)c1cc(-c2ccccc2)n(CC(=O)Nc2cccc(C)c2)c1C,-5.4,10.1,0.1,2.3,x,x
COC(=O)c1cc2occc2n1Cc1nc(-c2ccc(Cl)cc2)oc1C,-16.5,10.3,-10.4,2.6,x,x
O=C(CCl)Nc1ccc(N2CCCCCC2)cc1,2.8,-2.7,4.0,x,x,x
Cc1nc2ccccc2nc1OCc1ccccc1,-0.1,2.9,0.3,5.0,x,x
CSc1ccc(/C=C(/NC(=O)c2ccc(C)cc2)C(=O)Nc2cccc(F)c2)cc1,17.4,1.4,3.6,3.8,x,x
SMILES,NPY1 pot ag,NPY Y1 blocker,NPY2 pot ag,NPY-Y2 antag,NPY1 antag ctr,NPY-Y2 ant conf
Cc1ccc(-c2nnc(/C=C/c3ccccc3)o2)cc1,-9.7,6.2,-9.4,20.0*,6.9,10.1
CCOC(=O)c1c(-c2ccc(C)o2)csc1NC(=O)COC(=O)c1cccs1,-26.1,3.6,-4.0,20.0*,4.8,2.5
O=C(COC(=O)/C=C/c1ccc(Cl)cc1)Nc1ccccc1-c1ccccc1,5.1,-1.7,9.8,22.1*,19.7,17.2*
CC(C)(C)c1ccc(/C=N/OCC(=O)NCc2ccc(F)cc2)cc1,5.4,-1.0,-3.2,8.6,x,x
Cc1ccc(-c2nc3ncccc3o2)cc1NC(=O)COc1ccccc1,-22.7,2.7,1.8,20.8*,7.7,5.5
O=C(CCS(=O)(=O)c1ccc(Cl)cc1)NCCc1c[nH]c2ccccc12,12.5,-1.4,8.6,x,x,x
Fc1cccc(Cc2noc(CN3CCSCC3)n2)c1,-15.8,1.2,-14.2,x,x,x
NC(=O)Oc1cccc(OC(N)=O)c1,4.4,x,1.8,x,x,x
O=C(NCCNS(=O)(=O)c1ccc(Cl)cc1)c1cc(OCC(F)(F)F)ccc1OCC(F)(F)F,26.6,-6.6,7.5,38.1*,-0.4,0.4
C/C(Cn1nnc([N+](=O)[O-])n1)=N\NC(=O)c1ccc(O)cc1O,-3.1,-0.9,-1.0,25.4*,-1.7,0.3
Cc1nc(-c2nnc(SCC(=O)Nc3ccc(C(F)(F)F)cc3)n2C)cs1,2.9,x,-8.8,x,x,x
Clc1ccc(C2=Nn3c(nnc3-c3n[nH]c4c3CCC4)SC2)cc1Cl,-14.7,13.6,-29.7,66.6*,10.6,17.9*
C=CCn1c(SCC(=O)Nc2ncc(Cc3cc(Cl)ccc3Cl)s2)nnc1-c1ccncc1,-12.8,12.6,-12.4,4.6,x,x
O=C(COC(=O)Cn1cnc2ccccc2c1=O)Nc1cc(Cl)ccc1[N+](=O)[O-],-9.0,5.4,9.4,4.0,x,x
CC(CCc1ccccc1)NC(=O)COC(=O)c1cccc2ccccc12 (centres undefined),-8.5,8.8,-16.1,9.3,x,x
CCC(C)NC(=O)CSc1nc2c(sc(=S)n2Cc2ccco2)c(=O)n1-c1ccccc1 (centres undefined),-22.7,17.6,-40.1,11.8,x,x
Oc1cccc(-c2nc3ccc4ccccc4c3c3c2CCC3)c1,-29.7,16.0,-35.7,30.0*,10.1,31.5*
NC(=O)c1cccn1Cc1cccc(Cl)c1,94.9*,-0.6,33.1*,0.6,x,x
N#CCSc1nc2ccccc2c(=O)n1CCC(=O)NC1CCCCC1,-12.9,-4.9,-17.7,-0.1,x,x
O=C(NCc1ccccc1F)c1ccc(S(=O)(=O)Nc2cccc(C(F)(F)F)c2)cc1,19.9,-5.2,13.1,-1.7,x,x
Cc1ccc(-c2cc(C(=O)Nc3ccc4c(c3)OCCO4)c3ccccc3n2)cc1,-78.6,17.9,-81.4,26.9*,18.1,39.2*
COc1ccc(N(CC(=O)N/N=C/c2ccc(OC3CSC3)cc2)S(=O)(=O)c2ccccc2)cc1,16.8,0.3,7.6,20.7*,22.1*,54.1*
CCOC(=O)c1ccc(-n2c(O)c(/C=N/NC(=O)C3COc4ccccc4O3)c3ccccc3c2=O)cc1 (centres undefined),-7.3,3.5,2.6,1.3,x,x
Cc1ccc(N=C(NOC(=O)c2ccccc2)c2nonc2N)c(C)c1,-1.8,8.9,-22.8,24.6*,6.7,3.5
Cc1ccc(-n2nc(C(=O)c3ccccc3)n3c(=O)c(Cc4ccccc4)nnc23)cc1,-41.1,17.0,-21.3,18.0*,73.0*,99.0*
COc1cccc(-c2nnc3sc(-c4ccc(C)cc4)nn23)c1,9.4,0.8,-0.4,26.3*,14.8,8.2

# Screening data (PubChem BioAssay)
